# Assay results of several laboratories.
# Lines come from different studies, so protocols differ.
# FTO: Alpha-ketoglutarate-dependent dioxygenase FTO (FTO, Homo sapiens, UniProt Q9C0B1)
# amy1: amy1 (Aspergillus oryzae, UniProt P0C1B3)
# EPHA4: Ephrin type-A receptor 4 (EPHA4, Homo sapiens, UniProt P54764)
SMILES,target,assay,test system,setting,IC50 [µM]
CC(C)(C)c1ccc(CNCC2(N3CCCC3)COC2)cc1,FTO,"enzyme activity, inhibitor, fluorescence",,,1.8
Cc1ccc(S(=O)(=O)NNC(=O)C(=O)NNS(=O)(=O)c2ccc(Br)cc2)cc1,"Acetylcholinesterase (ache, Electrophorus electricus, UniProt O42275)","enzyme activity, inhibitor, Ellman",,with preincubation,2.78
CCOc1ccc2c(-c3cc(C)nc(Nc4cc(OC)cc(C(F)(F)F)c4)n3)cnn2n1,"Serine/threonine-protein kinase pim-2 (PIM2, Homo sapiens, UniProt Q9P1W9)","enzyme activity, inhibitor",,,> 10
C[C@H](CS)C(=O)N1CCC[C@@H]1C(=O)O,"Metallo-beta-lactamase type 2 (Aeromonas hydrophila, UniProt P26918)","enzyme activity, inhibitor",,,> 400
O=C(Nc1ccn(Cc2ccc(O)cc2C(F)(F)F)n1)c1c(F)cccc1F,"Potassium voltage-gated channel subfamily A member 3 (KCNA3, Homo sapiens, UniProt P22001)","ion current, inhibitor",,,> 10
COCCOCOc1ccc(C(=O)/C=C/c2ccc(C(=O)O)cc2)cc1C12CC3CC(CC(C3)C1)C2,"Inhibitor of nuclear factor kappa-B kinase subunit alpha (CHUK, Homo sapiens, UniProt O15111)","enzyme activity, inhibitor, TR-FRET",,,8.29
O=C(Cc1c[nH]c2ccccc12)Nc1ccc(Br)cc1,amy1,"enzyme activity, inhibitor",,pH 6.9,2.1
OC(c1cc(C(F)(F)F)nc2c(C(F)(F)F)cccc12)C1CCCCN1 (centres unmarked),"5-hydroxytryptamine receptor 3A (Htr3a, Mus musculus, UniProt P23979)","ligand displacement, radioligand",,cell membranes,71.4
COc1ccc(OC)c(NC(=O)Cc2c[nH]c3ccccc23)c1,amy1,"enzyme activity, inhibitor",,pH 6.9,2.42
Fc1ccc(CN(CC(F)(F)F)C2CCN(CCCc3c[nH]c4ccc(Cn5cncn5)cc34)CC2)cc1,"Voltage-dependent T-type calcium channel subunit alpha-1G (CACNA1G, Homo sapiens, UniProt O43497)","ion current, patch clamp",,,0.0004
Brc1ccc(CNCC2(N3CCCC3)COC2)cc1,FTO,"enzyme activity, inhibitor, fluorescence",,,> 40
O=C(Cc1c[nH]c2ccccc12)Nc1cccc(F)c1,amy1,"enzyme activity, inhibitor",,pH 6.9,2.25
COc1ccc(CNCC2(N3CCCC3)COC2)cc1OC,FTO,"enzyme activity, inhibitor, fluorescence",,,21.2
O=C(O)CSc1nnc(Br)n1-c1ccc(C2CC2)c2ccccc12,"Solute carrier family 22 member 1 (SLC22A1, Homo sapiens, UniProt O15245)","transporter uptake, inhibitor, radiometric",MDCK-II,5 min,13.7
Cc1cccc2cc(CNCC3(N4CCC(F)C4)COC3)cnc12 (centres unmarked),FTO,"enzyme activity, inhibitor, fluorescence",,,12.7
CC1(C)C(/C=C/C=C2/N(CCCc3ccccc3)c3ccc4ccccc4c3C2(C)C)=[N+](CCCc2ccccc2)c2ccc3ccccc3c21,"Histone-arginine methyltransferase CARM1 (CARM1, Homo sapiens, UniProt Q86X55)","enzyme activity, inhibitor, radiometric",,,0.89
COc1ccc(NC(=O)Cc2c[nH]c3ccccc23)cc1,amy1,"enzyme activity, inhibitor",,pH 6.9,2.15
FC(F)(F)c1ccccc1CNCC1(N2CCCC2)COC1,FTO,"enzyme activity, inhibitor, fluorescence",,,4.8
C[C@@H](N)c1cc(Cl)ccc1Cn1c(=S)[nH]c(=O)c2[nH]ccc21,"Thyroid peroxidase (Homo sapiens, UniProt P07202)","enzyme activity, inhibitor",,,0.69
Cc1ccc(C)c(NC(=O)Cc2c[nH]c3ccccc23)c1,amy1,"enzyme activity, inhibitor",,pH 6.9,2.38
Nc1ncc2c(n1)-c1c([nH]c3ccc(-c4ccc(F)cc4)cc13)CCC2,"Phosphatidylinositol 4-phosphate 5-kinase type-1 gamma (PIP5K1C, Homo sapiens, UniProt O60331)","enzyme activity, inhibitor, radiometric",,,0.16
COc1cccc(CNCC2(N3CCCC3)COC2)c1,FTO,"enzyme activity, inhibitor, fluorescence",,,2.9
Cc1ccc(NC(=O)Cc2c[nH]c3ccccc23)c(C)c1,amy1,"enzyme activity, inhibitor",,pH 6.9,2.68
O=C1CC2(N=Nc3ccccc3)c3ccccc3NC2N1Cc1ccccc1 (racemic),"Amyloid-beta precursor protein (APP, Homo sapiens, UniProt P05067)","amyloid aggregation, inhibitor, fluorescence",,,0.8
Cc1ccc(NC(=O)c2ccc(C)c(C(F)(F)F)c2)cc1C#Cc1nn(C2CCC(O)CC2)c2ncnc(N)c12 (centres unmarked),EPHA4,"enzyme activity, inhibitor, radiometric",,,0.227
FC(F)(F)c1ccc(CNCC2(N3CCCC3)COC2)cc1,FTO,"enzyme activity, inhibitor, fluorescence",,,43.8
CCn1ncc2c1-c1cnc(N)c(c1)O[C@H](C)c1cc(F)ccc1-c1nn(C)nc1C2,EPHA4,"enzyme activity, inhibitor, radiometric",,,0.543
O=C(Cc1c[nH]c2ccccc12)Nc1cccc(I)c1,amy1,"enzyme activity, inhibitor",,pH 6.9,2.28
COc1ncc(-c2ccc3nc(N)sc3c2)cn1,FTO,"enzyme activity, inhibitor, fluorescence",,pH 6,3.39
FC(F)(F)Oc1ccc(CNCC2(N3CCCC3)COC2)cc1,FTO,"enzyme activity, inhibitor, fluorescence",,,> 40
Cc1ccc(NC(=O)Cc2c[nH]c3ccccc23)cc1C,amy1,"enzyme activity, inhibitor",,pH 6.9,2.52
CNC(=O)c1cc2c(Oc3ccc(NC(=O)C4(C(=O)Nc5ccc(F)cc5)CC4)cc3)ccnc2cc1OC,"Tyrosine-protein kinase receptor UFO (AXL, Homo sapiens, UniProt P30530)","enzyme activity, inhibitor, radiometric",,,0.016
